These results are taken from the RNAGym collection of RNA variant scans (doi:10.1126/science.aae0568).

Variants at the floor of the assay were thinned out. Where only a bound is given, the exact number is not on record here.

B1: tRNA (parent)
chain: GUUCCGUUGGCGUAAUGGUAACGCGUCUCCCUCCUAAGGAGAAGACUGCGGGUUCGAGUCCCGUACGGAACG

This series covers variants of B1. The experiment in a line: yeast fitness relative to wild type (ratio to wild type); higher = fitter; tRNA-Arg(CCU), competitive growth, 37 C, YPD. An outline of the steps:
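Variants of the tRNA-Arg(CCU) gene were chemically synthesised with a 3% per-site mutation rate across 69 sites and placed at the native genomic locus in Saccharomyces cerevisiae. Six parallel replicates of the pooled strains were competed in YPD at 37°C for 24 hours, and gene amplicons from the start and end populations were read by 100-nucleotide paired-end sequencing. Darwinian fitness relative to wild type was derived from changes in genotype frequencies. Genotypes required ≥ 100 starting reads, and estimates < 0.5 were set to 0.5.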
Take A37C A40G: the yeast fitness is 0.716.

Take U26G C34U G44C G56A: the yeast fitness was no more than 0.5.

With C11U A21U C34G G56A, the yeast fitness is no more than 0.5.

Turning to C4G A69U, the yeast fitness was found to be 0.775.

On to U13C U19C A36U A42G G52A C60A C62A, for which the yeast fitness was no more than 0.5.

As for U8C C22A C33G G39C C46U G52A C66U, the yeast fitness was no more than 0.5.

With U7C U16G G17A C49U C62A, the yeast fitness was determined as 0.506.

Consider C49G A65U, for which the yeast fitness worked out at 0.748.

As to C5A U54G A65U, the yeast fitness is no more than 0.5.

For the variant U8G U26A G68C, the yeast fitness was no more than 0.5.

Take C24U C33U: the yeast fitness is 0.747.

Turning to G48A G52C U54C C66U, the yeast fitness is no more than 0.5.

As for C22A A45C C61U, the yeast fitness was determined as 0.604.

U2C G10A C34G C46U G48C U54G: the yeast fitness was no more than 0.5.

As to U2C G9C U28C G50C A57C A69U, the yeast fitness is no more than 0.5.

For the variant A20G G63C, the yeast fitness was determined as 0.837.

For the variant G9A G48A, the yeast fitness was determined as 0.955.

As to U53A G67C, the yeast fitness was 0.664.

For A40C A43U C61A, the yeast fitness was 0.611.

As for U2C U3C C34U C62G G63A, the yeast fitness is no more than 0.5.

With G6A C61A, the yeast fitness came to 0.66.

For the variant A15U G50C C60U, the yeast fitness was no more than 0.5.

As for C4G U64C, the yeast fitness worked out at 0.872.

In the case of C24U U59G, the yeast fitness came to 0.712.

Turning to G6A C33A G58A A65C G67A, the yeast fitness is no more than 0.5.

Take A20G A43U C62U: the yeast fitness stood at 0.86.

Take C4A C5G C66G: the yeast fitness was 0.597.

Take U2G A20U U32A C46G: the yeast fitness is no more than 0.5.

Consider A20G C27G A43U G68C, for which the yeast fitness was found to be 0.582.

Turning to G9C U28A A45C G48C C62G, the yeast fitness is 0.545.

G17C C29U U32A C46U C60A C66G: the yeast fitness was no more than 0.5.

Turning to A45G A65C, the yeast fitness is 0.868.

Turning to C11U C31A G51C, the yeast fitness is 0.532.

Take A14U G56A G67A: the yeast fitness is no more than 0.5.

In the case of G9C C33G G39A C66G, the yeast fitness is 0.59.

As for C5U G9A C34A, the yeast fitness was 0.704.

In the case of U35C A42C A43G G48A, the yeast fitness turned out to be 0.576.

For the variant C11G C24A A43C, the yeast fitness is no more than 0.5.

Consider G12C C24U G48C A69C, for which the yeast fitness is no more than 0.5.

Consider A36C A40U A57C, for which the yeast fitness is 0.52.

Take G6A A14U C61A: the yeast fitness is no more than 0.5.

C5G C31U A36C G38A G50A: the yeast fitness was no more than 0.5.

For U13G A14C A42U G51A U54A G56A, the yeast fitness was no more than 0.5.

In the case of G10C C29G G39A, the yeast fitness is no more than 0.5.

With U8C G23A C34A A42U C46A A57C G67C, the yeast fitness was no more than 0.5.

Consider U8G A20C A43U G67A, for which the yeast fitness was no more than 0.5.

In the case of G18A A57U A70C, the yeast fitness came out at 0.536.

Regarding C5U A40U A45G C46U, the yeast fitness turned out to be 0.986.

For the variant U3A G25A C49G A65G, the yeast fitness was no more than 0.5.

Consider C22A C34U, for which the yeast fitness turned out to be 0.761.

Consider A15G C24G U26A G52A G68C, for which the yeast fitness stood at 0.717.

As for A21U C62A, the yeast fitness stood at 0.613.

In the case of U19A A20C C31G, the yeast fitness is no more than 0.5.

Take G25A G51C C66U: the yeast fitness was no more than 0.5.

For U7C G17A C22U, the yeast fitness amounted to 0.651.

With G9C A57U C62G, the yeast fitness is no more than 0.5.

As to G18A G50A C62G, the yeast fitness is no more than 0.5.

As for C5U C29G C30A U64G A69C, the yeast fitness was no more than 0.5.

As for C5U G12A C49U, the yeast fitness amounted to 0.612.

C33G G51A C55A: the yeast fitness was no more than 0.5.

With C33G U54A, the yeast fitness is no more than 0.5.

On to G23C C55U, for which the yeast fitness is no more than 0.5.

For A15C C33A C34U A36C, the yeast fitness is 0.604.

On to C27U U28A U32A C34U A36C C55A A70G, for which the yeast fitness was 0.539.

As to A37C A57U, the yeast fitness is 0.633.

For the variant A20C C29G, the yeast fitness turned out to be 0.609.

Consider A21C C22A C24U U32A C62G, for which the yeast fitness was no more than 0.5.

For G17C C22U U26C C46A G63A, the yeast fitness is no more than 0.5.

For C22G C30G A45U, the yeast fitness was no more than 0.5.

For U7G C31U U47C, the yeast fitness is 0.536.

Regarding A20C C31A G39C C49U, the yeast fitness is no more than 0.5.

C5G C11G C24U C62A: the yeast fitness was determined as 0.584.

For C5U C34G C55A G63C, the yeast fitness was no more than 0.5.

U16C U19A U26A: the yeast fitness is 0.648.

For C29A C55U, the yeast fitness was 0.603.

As to G39C A40C G41A A42G A65U, the yeast fitness was no more than 0.5.

With U3A C11A C29U A57C, the yeast fitness was no more than 0.5.

For C5U U28A G67A, the yeast fitness is 0.545.

With U2A U47C C66U, the yeast fitness turned out to be 0.683.

Regarding U13C A15G C22G, the yeast fitness is 0.571.

On to A14C C46U G50C C61A A70C, for which the yeast fitness is no more than 0.5.

Turning to C5A U16A A45U, the yeast fitness was determined as 0.593.

With U2G A69C A70G, the yeast fitness was 0.57.

Consider A14G U26C A37G G67A, for which the yeast fitness is 0.539.

As for U13A G68C, the yeast fitness stood at 0.762.

With U26C A40G A57C, the yeast fitness is 0.56.

Take C11G C22A C27G C31U U59A: the yeast fitness was 0.569.

Take U32A C62A: the yeast fitness was 0.549.

Consider G9A C11G U13G G23C G25A C34U U59C C66U, for which the yeast fitness is no more than 0.5.

On to G10A C30U G41A A69C, for which the yeast fitness is 0.548.

As to G12A A40G, the yeast fitness stood at 0.871.

C11A C33U C49U C61U: the yeast fitness was no more than 0.5.

In the case of G12A U35C A37C C62U A65C, the yeast fitness is no more than 0.5.

In the case of U19C C24U C66U, the yeast fitness stood at 0.712.

As for U19C C31G, the yeast fitness is 0.841.

G23C A42G G67A: the yeast fitness was no more than 0.5.

With G9C A15C A45C C49U C62G C66U, the yeast fitness worked out at 0.591.

As for C29A G48A G50A C66U, the yeast fitness was no more than 0.5.

As for C4G G9A A21C C22A, the yeast fitness was no more than 0.5.

With G12A A42U C60G A69G, the yeast fitness is no more than 0.5.

Regarding C33U G58C C62A C66G, the yeast fitness was no more than 0.5.

In the case of A20C C24G C27U C31G A65C, the yeast fitness is no more than 0.5.

As to U32C A57U A70C, the yeast fitness was no more than 0.5.

Turning to C11U C30G A40G G50C G51C, the yeast fitness was no more than 0.5.

As for U2G A40U C55U A69U, the yeast fitness is no more than 0.5.

Consider U3C G23C C27G G39A C66U, for which the yeast fitness is no more than 0.5.

On to U32C G67U, for which the yeast fitness came to 0.861.

For G10A A21C C66U, the yeast fitness stood at 0.531.

Turning to A20G A43U C46U A57U, the yeast fitness is no more than 0.5.

A15U C55G: the yeast fitness was 0.604.

Regarding A36U A45C C49G G67A, the yeast fitness came to 0.548.

Regarding G23A A43U, the yeast fitness was 0.699.

Turning to C29A C30U G58A, the yeast fitness is no more than 0.5.

In the case of C5G G23A C61G, the yeast fitness was no more than 0.5.

Regarding G39A U47A C55U G67A A69G, the yeast fitness is no more than 0.5.

For the variant A20C C55G A65G, the yeast fitness came out at 0.53.

For A15G G17A C46U, the yeast fitness came out at 0.738.

In the case of U2C C22U A40U, the yeast fitness amounted to 0.574.

For the variant C34G C61U C66U, the yeast fitness came out at 0.538.

Turning to G9A G12C C22U, the yeast fitness amounted to 0.591.

On to U26C G38A A43C A65C, for which the yeast fitness is no more than 0.5.

C11U U26G U28C C49A G58C C62U: the yeast fitness was 0.527.

With U32C A42C G44C A69C, the yeast fitness was no more than 0.5.

Turning to G12C C30U C31U, the yeast fitness stood at 0.611.

Turning to A15G A42C G50A U59C A65C, the yeast fitness is no more than 0.5.

Take C22G G38C C55G: the yeast fitness is no more than 0.5.

Turning to C31U U59A G63A, the yeast fitness is 0.683.

As to U3C C4U A70U, the yeast fitness amounted to 0.841.

U7A U16A C29U C60U C66G G68A: the yeast fitness is no more than 0.5.

As for C22U G44C G63A, the yeast fitness is no more than 0.5.

For G12C C24G C27U A43U A69U, the yeast fitness was 0.625.

For the variant U3C A14G C30U A45C C46G A65G, the yeast fitness is no more than 0.5.

In the case of C4A G44A C46U U53C C62U, the yeast fitness was no more than 0.5.

In the case of G9C U28C, the yeast fitness came to 0.675.

Take A45G C46A A69U: the yeast fitness was 0.768.

As for C4U G17A G18A C34U G56C, the yeast fitness is no more than 0.5.

On to U13C C30U C33U A69U A70G, for which the yeast fitness is 0.568.

For the variant C30A C31U C66U A69U, the yeast fitness is no more than 0.5.

With U3A A40G A57C A69C, the yeast fitness was no more than 0.5.

C30A C31U A36G C55U: the yeast fitness was no more than 0.5.

With G17A G67C, the yeast fitness worked out at 0.834.

Turning to U3G G10A A21C U28A G68C, the yeast fitness was no more than 0.5.

For U35A C55U, the yeast fitness is 0.564.

With G25C G58C G67C, the yeast fitness came to 0.706.

Turning to C34A C46U U47A, the yeast fitness was no more than 0.5.

Consider G6C C34G G38A, for which the yeast fitness was no more than 0.5.

C4U G18C C46U C60G: the yeast fitness is no more than 0.5.

For C34U A57G C60A, the yeast fitness was no more than 0.5.

C5U A37C: the yeast fitness is 0.764.

In the case of G6A U13A U16A C24G C33G C62G, the yeast fitness was no more than 0.5.

In the case of G23A U28C C30A, the yeast fitness is no more than 0.5.

For the variant C5G C49U U59G, the yeast fitness worked out at 0.579.

For C22U U47C G51C C66U, the yeast fitness was no more than 0.5.

Take U3A U16C C33G: the yeast fitness amounted to 0.661.

Turning to U8A A15G, the yeast fitness amounted to 0.665.

Regarding U13A U32C, the yeast fitness stood at 0.875.

Regarding A20U C31A A69C, the yeast fitness was determined as 0.624.

For the variant C4G G9C C22A G67A, the yeast fitness is no more than 0.5.

Take C5U G10A A69G: the yeast fitness is no more than 0.5.

In the case of C60U C62U A70C, the yeast fitness worked out at 0.539.

As for U13G A14C A40C A42U, the yeast fitness is no more than 0.5.

Regarding A21C U54C, the yeast fitness is 0.845.

For the variant G17A C24G C29G A37U, the yeast fitness was no more than 0.5.

Turning to C30A G44C, the yeast fitness was 0.795.

In the case of G10C U26A C61G A70C, the yeast fitness is no more than 0.5.

In the case of C4G U19C G51A A65G, the yeast fitness is no more than 0.5.

On to C4A C34G G68A, for which the yeast fitness was no more than 0.5.
